Experimental data: ChEMBL document CHEMBL1154326 (J Med Chem, 2009)
The source made the active and inactive calls. The rule behind the calls is not given here.

Experiments:
[1] = molecular target: T1, Histamine H4 receptor (Homo sapiens, UniProt Q9H3N8); assay: Antagonist activity at human histamine H4 receptor expressed in Sf9 cells coexpressing RGS19 protein by steady-state GTPase assay; assay type: functional
How it was run: (§1)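 Antagonist-mode steady-state GTPase assay in Sf9 membranes: H1R coexpressed with RGS4; H2R as GsαS fusion; H3R coexpressed with Giα2/Gβ1γ2/RGS4; H4R as RGS19 fusion with Giα2/Gβ1γ2. […] MgCl2: H1R/H2R 1.0 mM, H3R/H4R 5.0 mM; H4R plus 100 mM NaCl. [γ-32P]GTP hydrolysis measured over 20 min at 25 °C. pKB from nonlinear sigmoidal fits; duplicate runs.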

[2] = molecular target: T2, Histamine H3 receptor (Homo sapiens, UniProt Q9Y5N1); assay: Antagonist activity at human histamine H3 receptor expressed in Sf9 cells coexpressing Gialpha-2-Gbeta-1-gamma-2 and RGS4 proteins protein by steady-state GTPase assay; assay type: functional; how it was run: as §1
T2 sequence (Q9Y5N1 whole entry): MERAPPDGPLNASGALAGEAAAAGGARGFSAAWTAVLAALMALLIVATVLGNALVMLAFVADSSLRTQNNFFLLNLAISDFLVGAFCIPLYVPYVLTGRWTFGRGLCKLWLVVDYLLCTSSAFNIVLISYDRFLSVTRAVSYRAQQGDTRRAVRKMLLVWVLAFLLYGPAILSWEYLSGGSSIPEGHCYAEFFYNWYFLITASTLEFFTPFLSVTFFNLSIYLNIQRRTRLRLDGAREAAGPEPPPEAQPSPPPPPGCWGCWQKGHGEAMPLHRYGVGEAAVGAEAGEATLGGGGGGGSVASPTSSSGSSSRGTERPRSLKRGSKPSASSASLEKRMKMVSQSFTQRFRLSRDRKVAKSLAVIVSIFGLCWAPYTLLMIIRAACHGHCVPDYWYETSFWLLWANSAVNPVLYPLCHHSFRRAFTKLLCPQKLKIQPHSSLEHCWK

[3] = molecular target: T3, Histamine H2 receptor (Homo sapiens, UniProt P25021); assay: Antagonist activity at human histamine H2 receptor expressed in Sf9 cells coexpressing GsalphaS protein by steady-state GTPase assay; assay type: functional; how it was run: as §1
T3 sequence (P25021 whole entry): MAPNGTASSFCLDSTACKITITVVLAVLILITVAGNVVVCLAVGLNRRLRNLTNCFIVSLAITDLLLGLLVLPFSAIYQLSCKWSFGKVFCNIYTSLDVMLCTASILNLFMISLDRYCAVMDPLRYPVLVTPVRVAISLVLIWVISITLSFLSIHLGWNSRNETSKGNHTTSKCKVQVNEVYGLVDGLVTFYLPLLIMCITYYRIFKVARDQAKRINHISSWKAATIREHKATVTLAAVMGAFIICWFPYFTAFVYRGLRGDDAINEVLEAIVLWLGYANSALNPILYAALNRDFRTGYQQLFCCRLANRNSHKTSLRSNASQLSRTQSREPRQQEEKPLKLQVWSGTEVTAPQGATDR

[4] = molecular target: T1, Histamine H4 receptor; assay: Agonist activity at human histamine H4 receptor expressed in Sf9 cells coexpressing RGS19 protein by steady-state GTPase assay; assay type: functional
How it was run: (§2)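 Sf9 membranes (10-20 μg protein/tube), washed and resuspended in 10 mM Tris-HCl pH 7.4. H2R as hH2R-GsαS fusion; H3R coexpressed with Giα2, Gβ1γ2, RGS4; H4R as hH4R-RGS19 fusion with Giα2, Gβ1γ2. Buffer: 50 mM Tris/HCl pH 7.4, MgCl2 (H2R 1.0 mM; H3R/H4R 5.0 mM), 100 μM EDTA, 100 μM ATP, 100 nM GTP, 100 μM AppNHp, creatine phosphate/kinase, 0.2% BSA; H4R plus 100 mM NaCl.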

[5] = molecular target: T1, Histamine H4 receptor; conditions: Sf9
[6] = molecular target: Histamine H1 receptor (Homo sapiens, UniProt P35367); assay: Antagonist activity at human histamine H1 receptor expressed in Sf9 cells coexpressing RGS4 by steady-state GTPase assay; assay type: functional; how it was run: as §1
Chain of Histamine H1 receptor (P35367 whole entry): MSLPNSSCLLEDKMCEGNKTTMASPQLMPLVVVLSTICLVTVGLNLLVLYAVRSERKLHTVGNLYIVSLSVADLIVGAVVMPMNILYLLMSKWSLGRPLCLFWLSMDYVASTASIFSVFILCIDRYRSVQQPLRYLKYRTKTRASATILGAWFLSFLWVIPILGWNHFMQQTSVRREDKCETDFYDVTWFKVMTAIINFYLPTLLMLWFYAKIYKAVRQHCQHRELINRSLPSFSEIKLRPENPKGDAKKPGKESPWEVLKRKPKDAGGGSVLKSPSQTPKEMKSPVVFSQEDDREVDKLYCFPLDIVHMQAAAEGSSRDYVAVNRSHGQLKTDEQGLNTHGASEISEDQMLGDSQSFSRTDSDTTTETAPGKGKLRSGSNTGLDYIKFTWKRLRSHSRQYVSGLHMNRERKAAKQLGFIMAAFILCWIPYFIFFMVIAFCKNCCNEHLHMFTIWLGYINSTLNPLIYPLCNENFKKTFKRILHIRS

[7] = molecular target: T3, Histamine H2 receptor; assay: Agonist activity at human histamine H2 receptor expressed in Sf9 cells coexpressing GsalphaS protein by steady-state GTPase assay; assay type: functional; how it was run: as §2
[8] = molecular target: T3, Histamine H2 receptor; assay: Antagonist activity at human histamine H2 receptor expressed in Sf9 cells coexpressing GsalphaS protein by steady-state GTPase assay
[9] = molecular target: T3, Histamine H2 receptor; assay: Agonist activity at human histamine H2 receptor expressed in Sf9 cells coexpressing GsalphaS protein at 1 mM by steady-state GTPase assay; assay type: functional
[10] = molecular target: T2, Histamine H3 receptor; assay: Agonist activity at human histamine H3 receptor expressed in Sf9 cells coexpressing Gialpha-2-Gbeta-1-gamma-2 and RGS4 proteins protein by steady-state GTPase assay; assay type: functional; how it was run: as §2

T1 sequence (Q9H3N8 whole entry, the tested form may be a part): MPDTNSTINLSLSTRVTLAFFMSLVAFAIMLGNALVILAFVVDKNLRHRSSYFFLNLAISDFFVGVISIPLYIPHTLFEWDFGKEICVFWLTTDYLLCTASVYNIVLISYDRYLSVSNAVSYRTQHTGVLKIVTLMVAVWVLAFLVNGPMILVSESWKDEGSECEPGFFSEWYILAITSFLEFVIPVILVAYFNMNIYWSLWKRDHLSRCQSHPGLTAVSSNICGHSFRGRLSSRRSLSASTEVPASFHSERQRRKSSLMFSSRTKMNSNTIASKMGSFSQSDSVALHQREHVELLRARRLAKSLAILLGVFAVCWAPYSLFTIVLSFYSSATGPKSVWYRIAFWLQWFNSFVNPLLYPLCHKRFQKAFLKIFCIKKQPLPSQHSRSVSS

| Compound | pKb [1] | pKb [2] | pKb [3] | further results |
| --- | --- | --- | --- | --- |
| NC(=O)/N=C(/NCCCCc1ccccc1)NCCCc1c[nH]cn1 | 6.33 | 6.51 |  |  |
| N#C/N=C(/NCCCCc1c[nH]cn1)NCCCc1ccccn1 |  | 5.89 | 5.48 | EC50 [4]: 575 nM |
| N#C/N=C(/NCCCCc1c[nH]cn1)NCCCC1CCCCC1 | 6.35 | 5.82 | < 5 |  |
| CC(C)CN/C(=N\C#N)NCCCCCc1c[nH]cn1 | 6.51 | 6.57 | < 5 |  |
| N#C/N=C(/NCCCc1c[nH]cn1)NCCCC1CCCCC1 | 5.82 |  | < 5 |  |
| N/C(=N/CCc1ccc(I)cc1)SCCCc1cnc[nH]1 |  |  |  | Kinact [5]: 13 nM |
| N#C/N=C(/NCCCc1ccccc1)NCCc1c[nH]cn1 | < 5 | 5.18 |  | pKb [6]: < 5; EC50 [7]: > 10000 nM |
| Cc1[nH]cnc1CSCCN/C(=N/C#N)NCCC(c1ccccc1)c1ccccc1 |  |  |  | EC50 [4]: > 10000 nM; pKb [8]: 5.8 |
| CC(CCN/C(=N\C#N)NCCCCc1c[nH]cn1)c1ccccc1 (configuration not stated) |  | 6.19 | < 5 | pKb [6]: < 5 |
| N#C/N=C(/NCCCc1c[nH]cn1)NCCc1ccccc1 | 5.32 |  | < 5 | Activity [9]: inactive |
| N#C/N=C(/NCCCCc1c[nH]cn1)NCCCc1cccnc1 |  | 6.19 | 5.92 | EC50 [4]: 1200 nM |
| CC(C)N/C(=N\C#N)NCCCCc1c[nH]cn1 |  | 5.49 | < 5 | pKb [6]: < 5; EC50 [4]: 331 nM |
| N#C/N=C(/NCCCCc1c[nH]cn1)NCCCc1ccc(F)cc1 | 6.59 | 6.11 | 5.28 |  |
| N#C/N=C(/NCCCCc1c[nH]cn1)NCCCc1ccccc1 |  | 5.64 | 5.25 | pKb [6]: < 5 |
| N#CNC(N)=NCCCCc1cnc[nH]1 |  |  |  | EC50 [10]: 251 nM; EC50 [4]: 170 nM |
| NC(=O)/N=C(\NCCCCc1c[nH]cn1)NCCCc1ccccc1 | 7.07 | 6.44 |  | Activity [4]: inactive |
| N#C/N=C(\NCCCCc1ccccc1)NCCCCc1c[nH]cn1 | 6.34 | 5.54 | 5.03 |  |
| N#CNC(=NCCc1cnc[nH]1)NCCCC1CCCCC1 |  |  |  | EC50 [7]: 3890 nM |
| N#C/N=C(\NCCc1c[nH]cn1)NCCc1c[nH]c2ccccc12 | < 5 |  |  | pKb [8]: < 5 |
| Cc1ccc(S(=O)(=O)NC(=N)NCCCc2c[nH]cn2)cc1 | 5.85 | 6.11 |  | pKb [6]: < 5; EC50 [7]: 12000 nM |
| N#C/N=C(/NCCCCc1c[nH]cn1)NCCc1c[nH]c2ccccc12 | 5.8 | 6.77 | < 5 |  |
| N#C/N=C(\NCCCc1ccccc1)NCCCc1c[nH]cn1 |  | 5.72 | 5.25 | EC50 [7]: 14100 nM; EC50 [4]: 759 nM |
| N#C/N=C(\NCCSc1ccccc1)NCCc1c[nH]cn1 | 5.05 |  | < 5 |  |
| N#C/N=C(/NCCCCCc1c[nH]cn1)NCCCc1ccccc1 | 6.96 | 6.55 | 5.28 |  |
| CN/C(=N\C#N)NCCCCc1c[nH]cn1 |  | 5.68 | < 5 | pKb [6]: < 5; EC50 [4]: 955 nM |
| N#C/N=C(/NCCc1c[nH]cn1)NCCC(c1ccccc1)c1ccccc1 | < 5 |  | < 5 |  |
| N#C/N=C(/NCCCCc1ccccc1)NCCc1c[nH]cn1 |  |  | < 5 | EC50 [4]: > 10000 nM; pKb [8]: < 5 |
| N#C/N=C(/NCCCCc1c[nH]cn1)NCCCc1ccncc1 |  | 6.11 | 5.11 |  |
